Test results: ChEMBL document CHEMBL2331228, “Synthesis and insight into the structure-activity relationships of chalcones as antimalarial agents” (J Med Chem, 2013)
In brackets after ≈: the same amount, converted by molar mass. Values belong to the molecule of their own block, whether it stands above or below them. Activity calls are given as the source filed them. The rule behind the calls is not given here.

What was measured:
Plasmodium falciparum [1] = assay: Inhibition of Plasmodium falciparum recombinant Falcipain-3 using Z-LR-AMC as substrate at low concentration after 30 mins by microplate reader analysis
Plasmodium yoelii [2] = assay: Antimalarial activity against chloroquine-resistant Plasmodium yoelii N-67 infected in Swiss mouse assessed as reduction in parasitemia at 50 mg/kg/day, ip administered for 3 days measured on day 4 relative to control; type: functional; parameters: scale not given: the % may be the effect or the level left; details: route intraperitoneal
[3] = Inhibition of Plasmodium falciparum recombinant Falcipain-2 using Z-LR-AMC as substrate after 30 mins by microplate reader analysis
Plasmodium falciparum [4] = assay: Resistance ratio of IC5O for Plasmodium falciparum K1 to IC50 for Plasmodium falciparum 3D7; type: functional
Procedure, shortened: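 Ratio of K1 IC50 to 3D7 IC50. Both come from the 72 h SYBR Green I fluorescence assay: seven 2-fold dilutions in duplicate, 0.8% parasitemia, IC50 by logit regression.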

Plasmodium falciparum [5] = assay: Antimalarial activity against chloroquine-resistant Plasmodium falciparum K1 after 72 hrs by SYBR Green I-based fluorescence assay; type: functional, organism-based; details: K1, 72 h
Procedure, shortened: (§1)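 Parasites cultured in RPMI with 10% FBS, gentamycin and Fungizone (pH 7.2) at 37 °C in CO2. Compounds from DMSO stock (5 mg/mL). Seven 2-fold serial dilutions, duplicate wells. Cells added at 2% hematocrit, 0.8% parasitemia; uninfected-cell wells kept as background. After 72 h, lysis buffer with SYBR Green I, 1 h at 37 °C, fluorescence read. IC50 by logit regression of dose-response.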

[6] = Cytotoxicity against african green monkey Vero C1008 cells after 72 hrs by MTT assay; type: cell-based; details: chlorocebus sabaeus
Procedure, shortened: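 Vero (C1008) cells were incubated with dilutions of compound for 72 h and read by MTT. CC50 was obtained by nonlinear regression.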

[7] = Selectivity index, ratio of CC50 for african green monkey Vero C1008 cells to IC50 for Plasmodium falciparum K1; type: functional
Procedure, shortened: (§2)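 SI = CC50 (Vero, 72 h MTT) / IC50. IC50 comes from a 72 h SYBR Green I fluorescence assay: seven 2-fold dilutions in duplicate, 2% cell suspension at 0.8% parasitemia, and Logit regression of the dose-response.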

Plasmodium yoelii [8] = assay: Antimalarial activity against chloroquine-resistant Plasmodium yoelii N-67 infected in Swiss mouse assessed as mean survival time of host at 50 mg/kg/day, ip administered for 3 days (reference value: 9.20 +/- 0.44 days); type: functional; details: route intraperitoneal
Plasmodium falciparum [9] = assay: Activation of Plasmodium falciparum recombinant Falcipain-3 using Z-LR-AMC as substrate at high concentration after 30 mins by microplate reader analysis
[10] = Selectivity index, ratio of CC50 for african green monkey Vero C1008 cells to IC50 for Plasmodium falciparum 3D7; type: functional; procedure, shortened: as §2
Plasmodium falciparum [11] = assay: Antimalarial activity against schizont stage of chloroquine-sensitive Plasmodium falciparum 3D7 after more than 40 hrs by Giemsa staining-based light microscopic analysis; type: functional; details: 3D7, 40 h
Procedure, shortened: (§3)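 Ring stages (5% D-sorbitol synchronized) of 3D7 were grown in RPMI with 10% FBS, gentamycin and Fungizone at 37 °C under CO2. They were exposed in duplicate to compound (DMSO stock, 5 mg/mL) at 2, 10 and 50 μg/mL, with 3% cell suspension and 1% parasitized cells, for >40 h. Giemsa-stained thin smears were counted for schizonts. MIC is the lowest concentration giving 100% inhibition of schizont maturation.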

Plasmodium falciparum [12] = assay: Antimalarial activity against schizont stage of chloroquine-sensitive Plasmodium falciparum 3D7 after 72 hrs by SYBR Green I-based fluorescence assay; type: functional, organism-based; details: 3D7, 72 h; procedure, shortened: as §1
Plasmodium falciparum [13] = assay: Antimalarial activity against schizont stage of chloroquine-sensitive Plasmodium falciparum 3D7 assessed as reduction in parasitemia at 10 ug/ml after more than 40 hrs by Giemsa staining-based light microscopy; type: functional; parameters: scale not given: the % may be the effect or the level left; procedure, shortened: as §3
Plasmodium falciparum [14] = assay: Antimalarial activity against schizont stage of chloroquine-sensitive Plasmodium falciparum 3D7 assessed as reduction in parasitemia at 2 to 10 ug/ml after more than 40 hrs by Giemsa staining-based light microscopy; type: functional; parameters: scale not given: the % may be the effect or the level left; procedure, shortened: as §3
Plasmodium yoelii [15] = assay: Antimalarial activity against chloroquine-resistant Plasmodium yoelii N-67 infected in Swiss mouse assessed as reduction in parasitemia at 20 mg/kg/day, po administered for 3 days measured on day 4 relative to control; type: functional; parameters: scale not given: the % may be the effect or the level left
Plasmodium yoelii [16] = assay: Antimalarial activity against chloroquine-resistant Plasmodium yoelii N-67 infected in Swiss mouse assessed as mean survival time at 20 mg/kg/day, po administered for 3 days (reference value: 9.20 +/- 0.44 days); type: functional
Plasmodium yoelii [17] = assay: Antimalarial activity against chloroquine-resistant Plasmodium yoelii N-67 infected in Swiss mouse assessed as reduction in parasitemia at 3 mg/kg/day, im administered for 3 days measured on day 4 relative to control; type: functional; parameters: scale not given: the % may be the effect or the level left; details: route intramuscular
Plasmodium yoelii [18] = assay: Antimalarial activity against chloroquine-resistant Plasmodium yoelii N-67 infected in Swiss mouse assessed as mean survival time at 3 mg/kg/day, im administered for 3 days (reference value: 9.20 +/- 0.44 days); type: functional; details: route intramuscular
Plasmodium yoelii [19] = assay: Antimalarial activity against chloroquine-resistant Plasmodium yoelii N-67 infected in Swiss mouse assessed as mean survival time at 50 mg/kg/day, po administered for 3 days (reference value: 9.20 +/- 0.44 days); type: functional
[20] = Tmax in Sprague-Dawley rat at 50 mg/kg, po by LC-MS/MS analysis; type: ADME, organism-based; parameters: dose 50 mg/kg, route oral; details: in vivo
Procedure, shortened: (§4)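 Male Sprague-Dawley rats (n = 5, 220−240 g), single oral dose 50 mg/kg. Plasma stored at −70 °C, processed by acetonitrile protein precipitation, and analysed by LC-MS/MS with QC samples among calibrators.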

[21] = Elimination half life in Sprague-Dawley rat at 50 mg/kg, po by LC-MS/MS analysis; type: ADME, organism-based; parameters: dose 50 mg/kg, route oral; details: in vivo, read-out: beta t1/2 (converted); procedure, shortened: as §4
[22] = Apparent oral volume of distribution in Sprague-Dawley rat at 50 mg/kg by LC-MS/MS analysis; type: ADME, organism-based; parameters: dose 50 mg/kg, route oral; details: in vivo; procedure, shortened: as §4
Plasmodium yoelii [23] = assay: Antimalarial activity against chloroquine-resistant Plasmodium yoelii N-67 infected in Swiss mouse assessed as reduction in parasitemia at 50 mg/kg/day, po administered for 3 days measured on day 4 relative to control; type: functional; parameters: scale not given: the % may be the effect or the level left
[24] = Apparent oral clearance in Sprague-Dawley rat at 50 mg/kg by LC-MS/MS analysis; type: ADME, organism-based; parameters: dose 50 mg/kg, route oral; details: in vivo; procedure, shortened: as §4
[25] = Mean residence time in Sprague-Dawley rat at 50 mg/kg, po by LC-MS/MS analysis; type: ADME, organism-based; parameters: dose 50 mg/kg, route oral; details: in vivo; procedure, shortened: as §4
[26] = Cmax in Sprague-Dawley rat at 50 mg/kg, po by LC-MS/MS analysis; type: ADME, organism-based; parameters: dose 50 mg/kg, route oral; details: in vivo; procedure, shortened: as §4
[27] = AUC (0 to t) in Sprague-Dawley rat at 50 mg/kg, po by LC-MS/MS analysis; type: ADME, organism-based; parameters: dose 50 mg/kg, route oral; details: plasma; procedure, shortened: as §4
Plasmodium falciparum [28] = assay: Antimalarial activity against Plasmodium falciparum; type: functional

SMILES: CC(C)=CCCC1(C)C=Cc2c(ccc(C(=O)/C=C/c3ccc(O)c(C=O)c3)c2O)O1 (centres undefined)
inhibition (Plasmodium falciparum [1]): Active
Activity (Plasmodium yoelii [2]): 89%
IC50 [3]: 5.5 µM
Ratio IC50 (Plasmodium falciparum [4]): 8.7
IC50 (Plasmodium falciparum [5]): 1090 nM
CC50 at 72 h [6]: 9.9 µM
Ratio CC50/IC50 [7]: 9
MST (Plasmodium yoelii [8]): 12.33 days
Activity (Plasmodium falciparum [9]): Active
Ratio CC50/IC50 [10]: 79
MIC (Plasmodium falciparum [11]): 0.59 µM (≈ 0.247 µg/mL)
IC50 (Plasmodium falciparum [12]): 125 nM

SMILES: CC(C)=CCCC1(C)C=Cc2ccc(O)c(C(=O)/C=C/c3ccc(O)c(C=O)c3)c2O1 (centres undefined)
Activity (Plasmodium yoelii [2]): 88%
Ratio IC50 (Plasmodium falciparum [4]): 0.9
IC50 (Plasmodium falciparum [5]): 84.2 nM
CC50 at 72 h [6]: 31.7 µM
Ratio CC50/IC50 [7]: 376
MST (Plasmodium yoelii [8]): 16.75 days
Ratio CC50/IC50 [10]: 334
MIC (Plasmodium falciparum [11]): 0.39 µM (≈ 0.163 µg/mL)
IC50 (Plasmodium falciparum [12]): 94.7 nM

SMILES: CCN(CC)CCCC(C)Nc1ccnc2cc(Cl)ccc12 (centres undefined) [CHLOROQUINE]
Activity (Plasmodium yoelii [15]): 99%
MST (Plasmodium yoelii [16]): >28 days

SMILES: CCO[C@H]1O[C@@H]2O[C@@]3(C)CC[C@H]4[C@H](C)CC[C@@H]([C@H]1C)[C@@]24OO3 [ARTEMOTIL]
Ratio IC50 (Plasmodium falciparum [4]): 0.79
CC50 at 72 h [6]: 136 µM
Activity (Plasmodium yoelii [17]): 100%
Ratio CC50/IC50 [7]: 124857
Ratio CC50/IC50 [10]: 98720
MST (Plasmodium yoelii [18]): >28 days
IC50 (Plasmodium falciparum [12]): 1.37 nM

SMILES: CC(C)=CCCC1(C)C=Cc2c(ccc(C(=O)/C=C/c3cc(C=O)ccc3O)c2O)O1 (centres undefined)
inhibition (Plasmodium falciparum [1]): inactive
MST (Plasmodium yoelii [19]): 9.2 days
Tmax [20]: 3 h
Activity (Plasmodium yoelii [2]): 98%
IC50 [3]: 13.5 µM
Ratio IC50 (Plasmodium falciparum [4]): 2.6
half-life [21]: 139 min
IC50 (Plasmodium falciparum [5]): 935 nM
CC50 at 72 h [6]: 22.2 µM
Vd/F [22]: 433 L/kg
Activity (Plasmodium yoelii [23]): 23%
Ratio CC50/IC50 [7]: 23.7
MST (Plasmodium yoelii [8]): 17.4 days
Activity (Plasmodium falciparum [9]): Active
Ratio CC50/IC50 [10]: 64
CL/F [24]: 2140 mL/min/kg
MIC (Plasmodium falciparum [11]): 1.19 µM (≈ 0.498 µg/mL)
IC50 (Plasmodium falciparum [12]): 347 nM
MRT [25]: 3.89 h
Cmax [26]: 78.3 ng/mL
AUC(0-t) [27]: 389 ng·h/mL

SMILES: CC(C)=CCCC1(C)C=Cc2ccc(O)c(C(=O)/C=C/c3cc(C=O)ccc3O)c2O1 (centres undefined)
inhibition (Plasmodium falciparum [1]): inactive
Activity (Plasmodium yoelii [2]): 87%
IC50 [3]: 4.6 µM
IC50 (Plasmodium falciparum [5]): > 1200 nM
CC50 at 72 h [6]: 103 µM
MST (Plasmodium yoelii [8]): 18.4 days
Activity (Plasmodium falciparum [9]): Active
Ratio CC50/IC50 [10]: 1173
MIC (Plasmodium falciparum [11]): 0.31 µM (≈ 0.13 µg/mL)
IC50 (Plasmodium falciparum [12]): 87.5 nM

SMILES: CC(C)=CCC1=C/C(=C(O)\C=C\c2ccc(O)cc2)C(=O)C(CC=C(C)C)(CC=C(C)C)C1=O [MUNCHIWARIN]
MIC (Plasmodium falciparum [28]): 4.34 µM (≈ 2 µg/mL)

SMILES: CC(C)=CCCC1(C)C=Cc2c(O)c(C(=O)/C=C/c3cc(C=O)ccc3O)cc(CC=C(C)C)c2O1 (centres undefined)
Activity (Plasmodium yoelii [2]): 71%
Ratio IC50 (Plasmodium falciparum [4]): 5
IC50 (Plasmodium falciparum [5]): 366 nM
CC50 at 72 h [6]: 88.6 µM
Ratio CC50/IC50 [7]: 242
MST (Plasmodium yoelii [8]): 12.6 days
Ratio CC50/IC50 [10]: 1210
MIC (Plasmodium falciparum [11]): 0.25 µM (≈ 0.122 µg/mL)
IC50 (Plasmodium falciparum [12]): 73.2 nM

Now from value to molecule, other results behind:

MIC (Plasmodium falciparum [11]): > 28.2 µM
SMILES: CC1(C)CCc2cc(C(=O)/C=C/c3cccc([N+](=O)[O-])c3)c(O)cc2O1
Activity (Plasmodium falciparum [13]): <100%

MIC (Plasmodium falciparum [11]): > 19.3 µM
SMILES: CC(C)CCC[C@H](C)CCC[C@H](C)CCCC1(C)CCc2cc(C(=O)/C=C/c3ccccn3)c(O)cc2O1 (some centres undefined)
Activity (Plasmodium falciparum [14]): <100%

MIC (Plasmodium falciparum [11]): > 28.3 µM
SMILES: CC1(C)CCc2cc(C(=O)/C=C/c3ccc([N+](=O)[O-])cc3)c(O)cc2O1
Activity (Plasmodium falciparum [13]): <100%

MIC (Plasmodium falciparum [11]): > 26.6 µM
SMILES: CC1(C)CCc2cc(C(=O)/C=C/c3ccc(Cl)c(Cl)c3)c(O)cc2O1
Activity (Plasmodium falciparum [13]): <100%

MIC (Plasmodium falciparum [11]): > 29.1 µM
SMILES: CC1(C)CCc2cc(C(=O)/C=C/c3ccc(F)c(F)c3)c(O)cc2O1
Activity (Plasmodium falciparum [13]): <100%

MIC (Plasmodium falciparum [11]): > 28.5 µM
SMILES: CN(C)c1ccc(/C=C/C(=O)c2ccc3c(c2O)CCC(C)(C)O3)cc1
Activity (Plasmodium falciparum [13]): <100%

MIC (Plasmodium falciparum [11]): > 32.4 µM
SMILES: CC1(C)CCc2cc(C(=O)/C=C/c3ccccn3)c(O)cc2O1
Activity (Plasmodium falciparum [14]): <100%

MIC (Plasmodium falciparum [11]): > 19.3 µM
SMILES: CC(C)CCC[C@H](C)CCC[C@H](C)CCCC1(C)CCc2cc(C(=O)/C=C/c3cccnc3)c(O)cc2O1 (some centres undefined)
Activity (Plasmodium falciparum [14]): <100%

MIC (Plasmodium falciparum [28]): 5.1 µM (≈ 2 µg/mL)
MIC (Plasmodium falciparum [11]): 5.1 µM (≈ 2 µg/mL)
SMILES: CC(C)=CCc1cc(C(=O)/C=C/c2ccc(O)cc2)c(O)c(CC=C(C)C)c1O [MEDICAGENIN]
